Only some compounds are listed: those with a hit (about 1.6% of all), similar ones and a draw of the others.
Tb MetRS inh: T. brucei MetRS inhibitors, primary screen, biochemical, luminescence. methionyl-tRNA synthetase (Trypanosoma brucei brucei). purified T. brucei MetRS, ATP depletion, Kinase-Glo luminescence. inhibition, % at 11.9 µM. 0.4% of 360,000 active. AID 624268, 2012;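 active = inhibition above a per-plate cutoff of the control wells' mean inhibition plus 3 SD, cut at about 5.5% in these data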;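 note: 0% = DMSO wells median and 100% = median of wells with control inhibitor compound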
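Assay system: T. brucei methionyl-tRNA synthetase, purified | Medium: HEPES buffer with MgCl2, KCl, DTT, spermine, BSA, pyrophosphatase | Compound: 11.9 µM single point | Incubation: 15 min enzyme-compound preincubation, 2 h reaction, 10 min detection, 25 °C | Measured by: Kinase-Glo luciferase luminescence reporting remaining unconsumed ATP | Measure: % inhibition normalized to control-well medians | Replication: Singlicate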
14-3-3 Bad inh: inhibitors of 14-3-3 zeta/Bad binding, primary screen, biochemical, TR-FRET, bovine 14-3-3 zeta | 14-3-3 protein zeta/delta (Bos taurus), P63103 | TR-FRET 14-3-3zeta/Dy647-pBad peptide displacement, 1 h | inhibition, % at 21.7 µM | 0.71% of 220,000 active | AID 781, 2007;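 active = inhibition above about 70%, limit read from the data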;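 note: 0% = full 14-3-3 plus peptide FRET controls and 100% = background without 14-3-3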
p97 ATPase inh: inhibitors of human p97 ATPase, primary screen, biochemical | Transitional endoplasmic reticulum ATPase (Homo sapiens), P55072 | recombinant p97 ATPase, Kinase-Glo ATP luminescence, 3 h | inhibition, % at 8 µM | 0.42% of 220,000 active | AID 1481, 2009; in the data active = inhibition above about 15%;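 note: 0% = DMSO vehicle and 100% = wells lacking enzyme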
Target sequence (P55072 whole entry, looked up): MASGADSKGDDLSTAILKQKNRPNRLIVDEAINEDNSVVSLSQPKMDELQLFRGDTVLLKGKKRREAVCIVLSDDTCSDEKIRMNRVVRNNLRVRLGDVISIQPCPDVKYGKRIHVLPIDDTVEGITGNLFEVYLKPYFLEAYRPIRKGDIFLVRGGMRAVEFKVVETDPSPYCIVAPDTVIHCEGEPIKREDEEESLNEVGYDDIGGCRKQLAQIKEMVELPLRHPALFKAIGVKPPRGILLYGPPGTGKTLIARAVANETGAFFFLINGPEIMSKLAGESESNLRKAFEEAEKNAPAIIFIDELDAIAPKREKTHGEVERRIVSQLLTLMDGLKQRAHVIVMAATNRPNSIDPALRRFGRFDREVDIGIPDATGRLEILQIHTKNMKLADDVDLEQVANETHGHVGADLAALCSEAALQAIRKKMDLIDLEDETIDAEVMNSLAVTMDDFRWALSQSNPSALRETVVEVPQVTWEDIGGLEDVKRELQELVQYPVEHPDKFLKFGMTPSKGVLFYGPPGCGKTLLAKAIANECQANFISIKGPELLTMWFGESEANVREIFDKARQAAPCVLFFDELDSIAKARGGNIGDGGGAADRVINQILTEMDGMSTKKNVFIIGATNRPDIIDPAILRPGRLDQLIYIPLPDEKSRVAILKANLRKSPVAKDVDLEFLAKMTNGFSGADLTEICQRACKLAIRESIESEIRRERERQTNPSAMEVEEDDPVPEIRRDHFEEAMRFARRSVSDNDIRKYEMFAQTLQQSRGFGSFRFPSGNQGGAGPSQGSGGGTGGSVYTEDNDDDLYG
UBC9 SUMO inh: inhibitors of in vitro SUMOylation cascade, primary screen, biochemical, HTRF, uHTS. 0.36% of 290,000 active. HTRF SUMOylation assay, SAE1/SAE2 + UBC9. SUMO-conjugating enzyme UBC9 (Homo sapiens), P63279. inhibition, % at 35 µM. AID 2006, 2009; in the data active = inhibition above about 50%, passing the limit was not always enough
NCF1 inh: p47phox/p22phox peptide binding inhibitors, primary screen, biochemical, uHTS, NADPH oxidase regulatory subunit | Neutrophil cytosol factor 1 (Homo sapiens), P14598 | fluorescence polarization, 2 h | inhibition, % at 24.7 µM | 0.53% of 220,000 active | AID 1274, 2008;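 note: 0% = p47phox with labelled peptide and 100% = labelled peptide alone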
eIF4E 4G PPI: eIF4E–eIF4G protein interaction inhibitors, primary screen, biochemical, uHTS, TR-FRET, eIF4GI fragment; 0.37% of 220,000 active; TR-FRET eIF4E-eIF4GI(517-606) binding, 2 h; inhibition, % at 21.7 µM; Eukaryotic translation initiation factor 4E (Mus musculus) + Eukaryotic translation …;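 note: 0% = full FRET control wells and 100% = background wells lacking eIF4GI fragment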
Starred values were filed as active, the others as inactive; x = no result given; ! = repeats disagree; [ ] = remark or other dose.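 Rule for the calls, unless noted: active = inhibition above about 30% (limit read from the data); inactive = the rest.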

SMILES	Tb MetRS inh	14-3-3 Bad inh	p97 ATPase inh	UBC9 SUMO inh	NCF1 inh	eIF4E 4G PPI
O=C(c1ccco1)N1C(=O)c2cccc3cccc1c23	-1	-6	8	-5	150*	5
NCCCC[C@@H]1NC(=O)c2cc([N+](=O)[O-])cc(I)c2SC[C@@H](C(N)=O)NC(=O)[C@H](Cc2ccc(O)cc2)NC1=O	0	72*[fluorescence artefact?]	10	-9	-5	2
O=c1cc(-c2ccc([N+](=O)[O-])cc2)nc2cc(-c3ccc(Cl)cc3)[nH]n12	x	89*[fluorescence artefact?]	-2	21	23	1
O=C(CSc1ncccn1)NC1CCS(=O)(=O)C1 (centres undefined)	0	x	x	4	x	x
Cc1sc(NC(=O)c2ccco2)c(CN2CCN(c3ccccc3)CC2)c1C	0	80*	-7	-13	-17	0
Cc1ccc(Cl)c(OCCCCN(C)Cc2ccccc2)c1	0	77*	-3	-11	-1	4
O=C1CCCCC1C(O)(C(=O)c1ccccc1)c1ccccc1 (centres undefined)	0	x	x	x	x	x
N#Cc1cccc(NC(=O)c2cc(C3CCCCN3C(=O)c3cccs3)on2)c1 (centres undefined)	0	x	x	x	x	x
COc1ccc2c(C)cc3n[nH]c(=S)n3c2c1	0	27	4	11	2	33*
Cc1nnc(SCc2nc3ccccc3[nH]2)s1	2	-6	3	-29	-11	2
O=C(c1cccc(F)c1)N1CCN(S(=O)(=O)Cc2ccccc2)CC1	0	-4	-1	15	2	0
COc1ccc(CNC(=O)Nc2ccc(C)cc2)cc1	-1	3	-1	-8	-1	2
COC(=O)C1=C(C)NC(=O)C1(Nc1ccc(Cl)cn1)C(F)(F)F (centres undefined)	0	-11	2	8	-12	35*[fluorescence artefact?]
CC(C)C(=O)Nc1ccc(Cl)cc1-c1nc2ccccc2[nH]c1=O	0	x	x	14	x	x
O=C(CN1CCN(CCO)CC1)Nc1ccccc1	0	73*	0	6	7	3
Fc1ccc(N=c2ssnc2Cl)c(F)c1	0	41	-5	-3	9	51*
CCOC(=O)CC1C(=O)NCCN1C(=O)c1cc2c(=O)n3cccc(C)c3nc2s1 (centres undefined)	0	-7	4	20	-2	5
CCOc1ccc(NC(=S)NCCCc2ccccc2)cc1	3	-8	0	5	-2	0
O=C(CN1C(=O)NC2(CCCCC2)C1=O)NCC(=O)Nc1ccc(F)c(F)c1	0	x	x	x	x	x
N#CC(C(N)=O)=C1CCCCC1	0	5	5	19	75*	6
CC(=O)c1ccc(NC(=S)Nc2cccc3cnccc23)cc1	0	0	17*	98*	-5	-3
Cc1ccc(-c2nc3ccccn3c2C=O)cc1	0	2	-2	-4	-5	5
Cc1ccc(NC(=O)Cn2c(O)c(N=NC(=O)c3cc4ccccc4cc3O)c3ccccc32)cc1	-2	82*[fluorescence artefact?]	3	x	58*	28
Nc1ccccc1-c1nnc(-c2ccc(-c3ccccc3)cc2)o1	-1	x	-2	27	58*	x
Cc1cc(C(=O)NNC(=O)C(C)(C)Oc2ccc(Cl)cc2)c(C)o1	-1	x	x	x	x	x
SMILES	Tb MetRS inh	14-3-3 Bad inh	p97 ATPase inh	UBC9 SUMO inh	NCF1 inh	eIF4E 4G PPI
O=C(c1ccc(COCC(F)(F)F)o1)N1CCCC1	-1	-10	4	-1	-2	1
Cc1ccc(NCc2cccnc2)cc1	-1	71*	-1	32	15	7
O=C(Nc1ccc2[nH]ccc2c1)c1cccs1	0	-4	3	28	-8	32*
O=C(O)CSCC(=O)Nc1ccc(-c2nc3ccccc3s2)cc1	0	9	2	12	-26	0
CC1CCCN(CCOCCOc2ccc(Cl)cc2Br)C1 (centres undefined)	3	71*	0	4	-12	-11
C[C@@H](O)C1NC(=O)[C@H](CCCCN)NC(=O)c2cc([N+](=O)[O-])cc(I)c2NCCC[C@@H](C(N)=O)NC1=O (some centres undefined)	0	3	-2	8	-11	34*
CO[C@H]1/C=C/O[C@@]2(C)Oc3c(C)c(O)c4c(O)c(c(C=NN5CCN(C)CC5)c(O)c4c3C2=O)NC(=O)/C(C)=C\C=C\[C@H](C)[C@H](O)[C@@H](C)[C@@H](O)[C@@H](C)[C@H](OC(C)=O)[C@@H]1C	0	x	x	x	x	x
S=c1[nH]nc(NCCCN2CCOCC2)s1	-1	0	0	-5	78*	42*
Cc1cc(C)nc(SCC(=O)c2ccc(O)c(O)c2)n1	0	x	x	-14	x	x
Cc1cccc(NC(=S)NC(=O)CCc2ccccc2)c1	1	77*	-3	-17	-5	-2
O=C(COC(=O)c1ccc2c(c1)C(=O)N(c1cccc3ncccc13)C2=O)c1ccc(Cl)cc1	-1	75*	3	5	56*	12
COc1ccc(C(=O)CSc2cc(C)nc3nc(C)nn23)cc1OC	0	13	8	12	129*	-3
Cc1ccc(C)c(Nc2c([N+](=O)[O-])c(=O)oc3ccccc23)c1	0	3	3	-10	-5	-4
S=C(Nc1cccc(Cl)c1)Nc1cccc2cnccc12	4	-9	27*	98*	-1	-5
Cc1ccc(C)c(CN2CCNC2=O)c1	0	-8	1	10	137*	5
O=C1Nc2ccccc2SC(c2ccccc2)C1O (centres undefined)	-1	40	3	6	-21	36*
O=c1[nH]c(/C=C/c2ccccc2F)nc2ccccc12	0	x	x	33	x	x
O=C(CSc1ccc(-c2ccccn2)nn1)Nc1ccc(F)c(F)c1	0	x	x	10	x	x
c1cncc(-c2nc(-c3ccco3)cs2)c1	-2	73*	5	13	-6	15
Cc1ccc(-c2c(C)nn3c(N4CCOCC4)cc(C)nc23)cc1	0	x	x	-9	x	x
CC(=O)Nc1nc(C)c(-c2csc(Nc3cccc([N+](=O)[O-])c3)n2)s1	-2	87*[fluorescence artefact?]	2	17	-12	-84
CC1(C(=O)NS(=O)(=O)c2cccc(F)c2)CCN1C(=O)CC1CCCC1 (centres undefined)	0	x	x	x	x	x
C=CCn1c(N)c(C(=O)OC(C)(C)C)c2nc3ccccc3nc21	0	x	14	98*	-9	x
CO[C@@]1(NC(=O)C2SC(=C(C(N)=O)C(=O)O)S2)C(=O)N2C(C(=O)O)=C(CSc3nnnn3C)CS[C@@H]21 (some centres undefined)	-1	x	x	x	x	x

High-throughput results from PubChem BioAssay.
